# Columns and labels:
# [1] = system: CEM-SS; assay: Inhibitory concentration for cytopathicity of HIV-1 RF in CEM-SS cells; NA means there was no observed inhibition of HIV-1 cytopathicity up to the cytotoxic concentration in uninfected cells.; assay type: functional, cell-based
# Method in brief: (§1)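 XTT cytoprotection assay in CEM-SS cells infected with HIV-1 RF, with uninfected cultures for cytotoxicity, in presence of fetal calf serum. Data as percent of uninfected drug-free control. EC50 is 50% protection from cytopathicity; CC50 is 50% cell death in uninfected cells; TI = CC50/EC50. Triplicates on each of two sister plates, plate EC50s averaged. Confirmed by supernatant RT and p24.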
# [2] = system: CCRF-CEM; assay: The compound is evaluated for the cytotoxic concentration for the mock-infected CEM cells; assay type: functional; settings: Homo sapiens; method in brief: as §1
# [3] = target: Human immunodeficiency virus type 1 reverse transcriptase (Human immunodeficiency virus 1, UniProt Q72547); assay: Inhibitory activity against human immunodeficiency virus (HIV) - 1 reverse transcriptase with rCdG as the template primer
# Method in brief: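 Reactions stopped with ice-cold 10% trichloroacetate, filtered through GF/C membrane, washed with ethanol, radiolabel counted by Cerenkov counting. AZTTP and nevirapine as positive controls; IC50 reported.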
# [4] = system: CEM-SS; assay: The compound is evaluated for the therapeutic index, which is the CC50 divided by the EC50.; assay type: functional; method in brief: as §1
# [5] = system: CEM-SS; assay: Inhibitory concentration for cytopathicity of HIV-1 in CEM-SS cells; assay type: functional, cell-based; settings: Homo sapiens; method in brief: as §1
SMILES,EC50 [1],CC50 [2],IC50 [3],TI [4],EC50 [5]
COC(=O)c1cc(C(=CCCCCO)c2cc(Cl)c(OC)c(C(=O)OC)c2)cc(Cl)c1OC,Not Active,10.2 µM,,,
COC(=O)c1cc(C(=CCCOS(C)(=O)=O)c2cc(Cl)c(OC)c(C(=O)OC)c2)cc(Cl)c1OC,Not Active,6.9 µM,96 µM,,
COC(=O)c1cc(C(=CCCN=[N+]=[N-])c2cc(Br)c(OC)c(C(=O)OC)c2)cc(Br)c1OC,,> 316 µM,94 µM,>278,1100 nM
CCCCCC=C(c1cc(I)c(OC)c(C(=O)OC)c1)c1cc(I)c(OC)c(C(=O)OC)c1,Not Active,> 316 µM,11 µM,,
COC=C(c1cc(Br)c(OC)c(C(=O)OC)c1)c1cc(Br)c(OC)c(C(=O)OC)c1,Not Active,22 µM,> 100 µM,,
COC(=O)C=C(c1cc(Cl)c(OC)c(C(=O)OC)c1)c1cc(Cl)c(OC)c(C(=O)OC)c1,Not Active,25 µM,16 µM,,

# From ChEMBL document CHEMBL1131244, “New alkenyldiarylmethanes with enhanced potencies as anti-HIV agents which act as non-nucleoside reverse transcriptase inhibitors” (J Med Chem, 1998)
